# KCNK3 inh = human KCNK3 channel inhibition, primary screen; AID 602410; B-score at 10 µM; 340,000 compounds, 0.84% hits; CHO-KCNK3 thallium flux, FluxOR fluorescence; stronger effect = lower value;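 active means B-score under library mean minus 4 SD, starting fluorescence ratio at most library mean plus 5 SD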;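 further: more negative B-score means stronger inhibition of thallium flux through KCNK3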
# KCNK9 block = blocks the human KCNK9 two-pore domain potassium channel; HEK293 KCNK9, FluxOR thallium flux fluorescence; stronger effect = lower value; B-score at 10 µM; 310,000 compounds, 1.2% hits;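 active means ratio B-score over 3 SD below the library mean, with starting fluorescence within 5 SD of its mean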;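 further: negative B-score means less thallium flux so channel inhibition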
# KCNQ1 pot = potentiates or activates the human KCNQ1 potassium channel. P51787. AID 2648. B-score at 10 µM. CHO-K1 KCNQ1, thallium flux FluxOR fluorescence; stronger effect = higher value. 310,000 compounds, 0.35% hits;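 active means fluorescence ratio B-score, a plate-corrected score, at least three library SD, with initial intensity B-score within 5 SD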
#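 System: Stable KCNQ1 CHO-K1 line | Incubation: 90 min dye loading and 20 min compound exposure, both at room temperature | Measure: Ratio B score | Medium: Assay buffer for compound exposure, DMSO matched across wells | Compound dosing: Single-concentration screen | Probe or stimulus: K+/Tl+ depolarizing stimulus | Measured by: Kinetic FluxOR fluorescence, 10 s baseline plus 110 s post-stimulus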
# hERG protect = compounds protecting human hERG from proarrhythmic drug block | 310,000 compounds, 0.51% hits | CHO-hERG, FluxOR thallium flux, dofetilide IC70 present | activation (rescue from dofetilide block), less the hit threshold, % at 10 µM | Q12809;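 active means activation above the mean of controls blocked by dofetilide plus 5 SD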;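 further: thallium influx through hERG after potassium depolarization seen as dye fluorescence rise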
# Kir21 block = Kir2.1 (mouse) channel inhibition; 310,000 compounds, 0.85% hits; HEK293-Kir2.1, FluxOR thallium flux fluorescence; stronger effect = lower value; P35561; B-score at 10 µM;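 active means fluorescence ratio B-score at or below minus 3 SD of library scores, with starting-brightness B-score within 2 SD, cut at about -4.2 in these data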;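 further: channel flux triggered by added potassium and thallium sulfate stimulus; B-score of peak minus minimum fluorescence over baseline after thallium stimulus; more negative B-score means stronger Kir2.1 block with less thallium influx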
# Target sequence (P35561 whole entry, looked up): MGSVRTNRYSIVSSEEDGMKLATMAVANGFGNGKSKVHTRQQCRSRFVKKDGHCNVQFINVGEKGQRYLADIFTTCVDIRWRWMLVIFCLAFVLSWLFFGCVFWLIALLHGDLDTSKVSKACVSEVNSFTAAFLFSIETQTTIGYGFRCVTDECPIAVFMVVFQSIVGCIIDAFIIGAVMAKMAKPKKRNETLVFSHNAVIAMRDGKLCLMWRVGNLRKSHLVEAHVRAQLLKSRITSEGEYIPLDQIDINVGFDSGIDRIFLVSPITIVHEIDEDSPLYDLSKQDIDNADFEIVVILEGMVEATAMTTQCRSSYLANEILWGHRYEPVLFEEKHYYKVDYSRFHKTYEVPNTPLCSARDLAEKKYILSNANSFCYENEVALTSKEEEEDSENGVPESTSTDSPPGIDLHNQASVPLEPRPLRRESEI
# KCNQ1 inh = blocks the human KCNQ1 potassium channel; P51787; 310,000 compounds, 1.3% hits; B-score at 10 µM; CHO-K1 KCNQ1, FluxOR thallium flux fluorescence; stronger effect = higher value;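 active means compounds whose thallium flux B-score, printed positive for inhibition, exceeds three library SD while starting fluorescence stays within three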;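 further: channel opened by potassium depolarization with thallium stimulus after 20 min compound exposure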
# KCNQ1 inh valid = confirmation of human KCNQ1 potassium channel inhibitors; shares compounds with KCNQ1 inh; KCNQ1 cell line, FluxOR thallium flux fluorescence; inhibition, % at 10 µM; 1,600 compounds, 93% hits;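 active means primary screen active, with duplicate mean exceeding buffer control mean plus 3 SD of buffer wells, cut at about 28% in these data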;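 further: 0% = buffer control ratio and 100% = XE991 inhibitor control ratio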
# CHO Tl flux = counter-screen for KCNQ1 inhibitors: effect in parental CHO cells; 1,600 compounds, 21% hits; shares compounds with KCNQ1 inh; fluorescence ratio (Tl flux) at 10 µM; parental CHO-K1, FluxOR thallium flux fluorescence ratio; stronger effect = lower value; zero means no signal rise above baseline;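 active means mean of duplicate thallium-flux fluorescence ratios in parental host cells more than 5 SD below the buffer control mean, cut at about 0.38 in these data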;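 further: ratio is peak minus minimum fluorescence divided by baseline fluorescence; actives read low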
# KCNQ1 APC inh = blocks human KCNQ1 current in automated patch clamp | shares compounds with KCNQ1 inh | KCNQ1-CHO cells | calls only at 10 µM | 490 compounds, 20% hits;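 active means KCNQ1 current drop exceeding 3 SD of negative control wells, seen in both duplicate runs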;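 further: steady state current during a 2 s step from -80 to +40 mV; negative values mean current inhibition and positive values mean potentiation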
# KCNQ2 spec = KCNQ1 inhibitor that also blocks rat KCNQ2 channel | 1,600 compounds, 71% hits | AID 651746 | inhibition, % at 10 µM | shares compounds with KCNQ1 inh | KCNQ2 cells, FluxOR thallium flux fluorescence;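 active means mean percent inhibition of the KCNQ2 thallium signal more than 5 SD above the buffer-only control wells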;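 further: KCNQ2 expressed in CHO cells; 0% = buffer control wells and 100% = XE-991 inhibitor control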
# KCNQ1-KCNE1 inh = selectivity of KCNQ1 inhibitors: inhibition of human KCNQ1/KCNE1 channel. 1,600 compounds, 77% hits. KCNQ1/KCNE1 cells, FluxOR thallium flux fluorescence. inhibition, % at 10 µM. AID 652147. shares compounds with KCNQ1 inh;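 active means mean percent inhibition of duplicate wells above the buffer-only control mean plus 3 SD of those controls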;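 further: 0% = buffer only wells and 100% = XE-991 inhibitor control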
# An asterisk follows results filed as active; i = inactive; . = not tested or not shown; + = active, no number. Hits are enriched below; roughly 3.7% of the tested compounds scored in any of these assays.
SMILES,KCNK3 inh,KCNK9 block,KCNQ1 pot,hERG protect,Kir21 block,KCNQ1 inh,KCNQ1 inh valid,CHO Tl flux,KCNQ2 spec,KCNQ1-KCNE1 inh,others
COc1ccc(Nc2nc(N3CCCC3)nc3ccccc23)c(OC)c1,i,i,i,-20,-0.25,7*,112*,0.38,81%*,137%*,
CC(C)(C)c1nc(NC(=O)Nc2ccccc2)sc1Br,i,i,i,-14,0.77,7*,92*,0.51,i,69%*,KCNQ1 APC inh=i
CNc1oc(Cc2cccc3ccccc23)nc1C#N,i,i,i,-13,1,i,.,.,.,.,
CC1(C)CC(=O)C2=C(C1)N1C(=C(C#N)C2c2ccc(Cl)cc2)N=C(N)c2ccccc21 (stereo unspecified),i,i,i,-11,-0.04,8*,74*,0.41,77%*,70%*,
COc1ccc(-c2cc(-c3ccccc3)nc(Cl)n2)cc1OC,i,i,i,-6,1,8*,131*,0.45,128%*,166%*,KCNQ1 APC inh=i
CCCCOc1ccc(-c2nc(/C=N/c3nccs3)c(O)o2)cc1,i,i,i,1,0.66,i,.,.,.,.,
COc1ccc(S(=O)(=O)N2CCCCC2)cc1NC(=O)c1ccco1,i,i,i,-7,-0.91,i,.,.,.,.,
Cc1ccc2cc(CN(CCc3ccccc3)C(=S)NCCCN(C)C)c(=O)[nH]c2c1,i,i,i,-11,-1,i,.,.,.,.,
C=CCN1CCN(c2ccncc2S(=O)(=O)N2CCOCC2)CC1,i,i,i,-1,1.7,i,.,.,.,.,
Cc1ccc(CN2CCN(C(=O)c3cccc4ccccc34)CC2)cc1,i,i,i,-11,-3.8,i,.,.,.,.,
COC(=O)c1cc(NC(=O)Nc2cccc(Cl)c2)ccc1Cl,i,i,i,-12,1.3,6*,62*,0.52,i,i,
CC1Sc2ccc(S(=O)(=O)N3CCC(C(=O)Nc4ccc(Cl)cc4)CC3)cc2NC1=O (stereo unspecified),i,i,i,-21,0.07,11*,144*,0.38*,104%*,168%*,
COc1ccc(-c2cn[nH]c2-c2ccc(OCc3ccccc3)cc2O)cc1,i,-6.7*,i,-9,0.72,7*,107*,0.43,91%*,130%*,KCNQ1 APC inh=i
CC(=O)Nc1cccc(C(=O)Nc2ccccc2N2CCOCC2)c1,i,i,i,-12,-2.5,i,.,.,.,.,
Cc1ccc(OCC(O)Cn2c(=N)n(Cc3ccccc3)c3ccccc32)cc1 (stereo unspecified),i,i,i,-28,-6*,8*,78*,0.41,93%*,36%*,
Cc1ccc(OCc2cc(C(=O)N(C)Cc3cc(C4CC4)n[nH]3)no2)cc1C,i,i,i,-13,-1.7,i,.,.,.,.,
O=C(Nc1ccncc1)Nc1ccc(Cl)cc1,i,i,i,-16,0.37,7*,28*,0.54,i,i,
CCCOc1ccc(C(=O)N/N=C/c2c[nH]c3ccc(Br)cc23)cc1,i,i,i,-8,1.3,i,.,.,.,.,
COc1ccc(C(=O)Nc2ccc(NC(=O)C3CC3)nc2)cc1,i,i,i,-1,0.1,i,.,.,.,.,
